Assay results: ChEMBL document CHEMBL1122900, “Effects of alkyl and aryl substitution on the myocardial specificity of radioiodinated phosphonium, arsonium, and ammonium cations” (J Med Chem, 1985)

What was measured:
Rattus norvegicus [1] = test: Evaluated for the distribution of radioactivity in tissues of female Fischer rats heart after 30 minutes intravenous administration; dose/g, range 2.67-4.31; type: ADME, organism-based; conditions: in vivo, 0.5 h
Rattus norvegicus [2] = test: Evaluated for the distribution of radioactivity in tissues of female Fischer rats kidneys after 60 minutes intravenous administration; dose/g, range 4.59-8.81; type: ADME, organism-based, Kidney; conditions: in vivo, 1 h
Rattus norvegicus [3] = test: Evaluated for the distribution of radioactivity in tissues of female Fischer rats blood after 60 minutes intravenous administration; dose/g, range 0.15-0.23; type: ADME, organism-based; conditions: in vivo, 1 h
Rattus norvegicus [4] = test: Evaluated for the distribution of radioactivity in tissues of female Fischer rats lungs after 5 minutes intravenous administration; dose/g, range 0.95-1.49; type: ADME, organism-based, Lung; conditions: in vivo
Rattus norvegicus [5] = test: Evaluated for the distribution of radioactivity in tissues of female Fischer rats thyroid after 30 minutes intravenous administration; dose/g, range 32-42; type: ADME, organism-based, Thyroid gland; conditions: in vivo, 0.5 h
Rattus norvegicus [6] = test: Evaluated for the distribution of radioactivity in tissues of female Fischer rats heart after 60 minutes intravenous administration; dose/g, range 3-3.70; type: ADME, organism-based; conditions: in vivo, 1 h
Rattus norvegicus [7] = test: Evaluated for the distribution of radioactivity in tissues of female Fischer rats kidneys after 30 minutes intravenous administration; dose/g, range 10.5-14.4; type: ADME, organism-based, Kidney; conditions: in vivo, 0.5 h
Rattus norvegicus [8] = test: Evaluated for the distribution of radioactivity in tissues of female Fischer rats heart after 5 minutes intravenous administration; dose/g, range 2.78-3.62; type: ADME, organism-based; conditions: in vivo
Rattus norvegicus [9] = test: Evaluated for the distribution of radioactivity in tissues of female Fischer rats liver after 30 minutes intravenous administration; dose/g, range 0.57-0.72; type: ADME, organism-based; conditions: in vivo, 0.5 h
Rattus norvegicus [10] = test: Evaluated for the distribution of radioactivity in tissues of female Fischer rats blood after 5 minutes intravenous administration; dose/g, range 0.25-0.34; type: ADME, organism-based; conditions: in vivo
Rattus norvegicus [11] = test: Evaluated for the distribution of radioactivity in tissues of female Fischer rats kidneys after 5 minutes intravenous administration; dose/g, range 10.7-16.9; type: ADME, organism-based, Kidney; conditions: in vivo
Rattus norvegicus [12] = test: Evaluated for the distribution of radioactivity in tissues of female Fischer rats lungs after 30 minutes intravenous administration; dose/g, range 0.99-1.23; type: ADME, organism-based, Lung; conditions: in vivo, 0.5 h
Rattus norvegicus [13] = test: Evaluated for the distribution of radioactivity in tissues of female Fischer rats blood after 30 minutes intravenous administration; dose/g, range 0.22-0.32; type: ADME, organism-based; conditions: in vivo, 0.5 h
Rattus norvegicus [14] = test: Evaluated for the distribution of radioactivity in tissues of female Fischer rats liver after 60 minutes intravenous administration; dose/g, range 0.24-0.30; type: ADME, organism-based; conditions: in vivo, 1 h
Rattus norvegicus [15] = test: Evaluated for the distribution of radioactivity in tissues of female Fischer rats thyroid after 60 minutes intravenous administration; dose/g, range 30-53; type: ADME, organism-based, Thyroid gland; conditions: in vivo, 1 h
Rattus norvegicus [16] = test: Evaluated for the distribution of radioactivity in tissues of female Fischer rats liver after 5 minutes intravenous administration; dose/g, range 1.26-2.45; type: ADME, organism-based; conditions: in vivo
Rattus norvegicus [17] = test: Evaluated for the distribution of radioactivity in tissues of female Fischer rats thyroid after 5 minutes intravenous administration; dose/g, range 22-25; type: ADME, organism-based, Thyroid gland; conditions: in vivo
Rattus norvegicus [18] = test: Evaluated for the distribution of radioactivity in tissues of female Fischer rats lungs after 60 minutes intravenous administration; dose/g, range 0.83-2.11; type: ADME, organism-based, Lung; conditions: in vivo, 1 h
Rattus norvegicus [19] = test: Evaluated for the distribution of radioactivity in tissues of female Fischer rats lungs after 30 minutes intravenous administration; dose/g, range 0.83-1.21; type: ADME, organism-based, Lung; conditions: in vivo, 0.5 h
Method in brief: (§1)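 Female Fischer 344 rats (10-12 weeks, 170-200 g), fed ad libitum, got a single iv tail-vein injection under ether anaesthesia of the 125I-labelled cation (2.85-8.38 μCi). The tracer was dissolved in Me2SO, diluted with saline to 1% Me2SO and filtered. At the set times rats were killed by cervical fracture and blood taken by cardiac puncture. Organs were rinsed, blotted, weighed and gamma-counted against injectate standards. Results are %dose/g, mean and range, n=5. Thyroid weight was taken as 7.5 mg/100 g body weight.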

Rattus norvegicus [20] = test: Evaluated for the distribution of radioactivity in tissues of female Fischer rats heart after 30 minutes intravenous administration; dose/g, range 1.39-2.43; type: ADME, organism-based; conditions: in vivo, 0.5 h
Rattus norvegicus [21] = test: Evaluated for the distribution of radioactivity in tissues of female Fischer rats blood after 30 minutes intravenous administration; dose/g, range 0.19-0.24; type: ADME, organism-based; conditions: in vivo, 0.5 h
Rattus norvegicus [22] = test: Evaluated for the distribution of radioactivity in tissues of female Fischer rats thyroid after 60 minutes intravenous administration; dose/g, range 35-53; type: ADME, organism-based, Thyroid gland; conditions: in vivo, 1 h; method in brief: as §1
Rattus norvegicus [23] = test: Evaluated for the distribution of radioactivity in tissues of female Fischer rats liver after 30 minutes intravenous administration; dose/g, range 1.51-2.23; type: ADME, organism-based; conditions: in vivo, 0.5 h
Rattus norvegicus [24] = test: Evaluated for the distribution of radioactivity in tissues of female Fischer rats lungs after 60 minutes intravenous administration; dose/g, range 0.81-1.13; type: ADME, organism-based, Lung; conditions: in vivo, 1 h; method in brief: as §1
Rattus norvegicus [25] = test: Evaluated for the distribution of radioactivity in tissues of female Fischer rats kidneys after 60 minutes intravenous administration; dose/g, range 4.62-5.60; type: ADME, organism-based, Kidney; conditions: in vivo, 1 h
Rattus norvegicus [26] = test: Evaluated for the distribution of radioactivity in tissues of female Fischer rats liver after 5 minutes intravenous administration; dose/g, range 3.12-4.56; type: ADME, organism-based; conditions: in vivo; method in brief: as §1
Rattus norvegicus [27] = test: Evaluated for the distribution of radioactivity in tissues of female Fischer rats kidneys after 5 minutes intravenous administration; dose/g, range 14.4-20.1; type: ADME, organism-based, Kidney; conditions: in vivo
Rattus norvegicus [28] = test: Evaluated for the distribution of radioactivity in tissues of female Fischer rats thyroid after 5 minutes intravenous administration; dose/g, range 13-18; type: ADME, organism-based, Thyroid gland; conditions: in vivo; method in brief: as §1
Rattus norvegicus [29] = test: Evaluated for the distribution of radioactivity in tissues of female Fischer rats blood after 5 minutes intravenous administration; dose/g, range 0.40-0.45; type: ADME, organism-based; conditions: in vivo
Rattus norvegicus [30] = test: Evaluated for the distribution of radioactivity in tissues of female Fischer rats kidneys after 30 minutes intravenous administration; dose/g, range 7.21-7.95; type: ADME, organism-based, Kidney; conditions: in vivo, 0.5 h
Rattus norvegicus [31] = test: Evaluated for the distribution of radioactivity in tissues of female Fischer rats blood after 60 minutes intravenous administration; dose/g, range 0.13-0.15; type: ADME, organism-based; conditions: in vivo, 1 h
Rattus norvegicus [32] = test: Evaluated for the distribution of radioactivity in tissues of female Fischer rats liver after 60 minutes intravenous administration; dose/g, range 0.73-1.19; type: ADME, organism-based; conditions: in vivo, 1 h; method in brief: as §1
Rattus norvegicus [33] = test: Evaluated for the distribution of radioactivity in tissues of female Fischer rats heart after 5 minutes intravenous administration.; dose/g, range 2.20-2.97; type: ADME, organism-based; conditions: in vivo
Rattus norvegicus [34] = test: Evaluated for the distribution of radioactivity in tissues of female Fischer rats heart after 60 minutes intravenous administration; dose/g, range 1.93-3.58; type: ADME, organism-based; conditions: in vivo, 1 h
Rattus norvegicus [35] = test: Evaluated for the distribution of radioactivity in tissues of female Fischer rats thyroid after 30 minutes intravenous administration; dose/g, range 19-24; type: ADME, organism-based, Thyroid gland; conditions: in vivo, 0.5 h; method in brief: as §1
Rattus norvegicus [36] = test: Evaluated for the distribution of radioactivity in tissues of female Fischer rats lungs after 5 minutes intravenous administration; dose/g, range 0.96-1.35; type: ADME, organism-based, Lung; conditions: in vivo; method in brief: as §1

I/C=C/CCC[As+](c1ccccc1)(c1ccccc1)c1ccccc1.[I-]
Distribution (Rattus norvegicus [1]): 3.17% | Distribution (Rattus norvegicus [2]): 6.92% | Distribution (Rattus norvegicus [3]): 0.19% | Distribution (Rattus norvegicus [4]): 1.24% | Distribution (Rattus norvegicus [5]): 37% | Distribution (Rattus norvegicus [6]): 3.37% | Distribution (Rattus norvegicus [7]): 12.01% | Distribution (Rattus norvegicus [8]): 3.22% | Distribution (Rattus norvegicus [9]): 0.64% | Distribution (Rattus norvegicus [10]): 0.31% | Distribution (Rattus norvegicus [11]): 13.14% | Distribution (Rattus norvegicus [12]): 1.09% | Distribution (Rattus norvegicus [13]): 0.26% | Distribution (Rattus norvegicus [14]): 0.27% | Distribution (Rattus norvegicus [15]): 43% | Distribution (Rattus norvegicus [16]): 1.78% | Distribution (Rattus norvegicus [17]): 23% | Distribution (Rattus norvegicus [18]): 1.31%

CCCCCCCC[P+](C)(C)CCC/C=C/I.[I-]
Distribution (Rattus norvegicus [19]): 1.05% | Distribution (Rattus norvegicus [20]): 1.95% | Distribution (Rattus norvegicus [21]): 0.22% | Distribution (Rattus norvegicus [22]): 41% | Distribution (Rattus norvegicus [23]): 1.84% | Distribution (Rattus norvegicus [24]): 0.95% | Distribution (Rattus norvegicus [25]): 5.15% | Distribution (Rattus norvegicus [26]): 3.72% | Distribution (Rattus norvegicus [27]): 17.54% | Distribution (Rattus norvegicus [28]): 16% | Distribution (Rattus norvegicus [29]): 0.42% | Distribution (Rattus norvegicus [30]): 7.51% | Distribution (Rattus norvegicus [31]): 0.14% | Distribution (Rattus norvegicus [32]): 0.93% | Distribution (Rattus norvegicus [33]): 2.51% | Distribution (Rattus norvegicus [34]): 2.73% | Distribution (Rattus norvegicus [35]): 21% | Distribution (Rattus norvegicus [36]): 1.18%
